Data set [1] can be described thus: Drug level in spontaneously hypertensive rat CSF at 10 mg/kg measured after 4 hrs. Type of data set: ADME, organism-based, Cerebrospinal fluid. Set-up: dose 10 mg/kg. As to conditions: read-out: Drug uptake. The gist of the method: (§1)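 Rats received 10 mg/kg and were sacrificed at peak (about 4 h) or trough (about 24 h) post dose. Total and free drug were measured in plasma, isolated brain and CSF, and the brain/plasma ratio was derived from these.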

Data set [2] in a line: Plasma concentration in spontaneously hypertensive rat model at 10 mg/kg measured after 24 hrs. Type of data set: ADME, organism-based. On the set-up: dose 10 mg/kg. The method in brief: as §1
Data set [3] relates to Rattus norvegicus. The experiment in a line: Antihypertensive activity in spontaneously hypertensive rat model assessed as reduction in diastolic BP at 10 mg/kg for 7 days. Type of data set: functional, organism-based. On the set-up: dose 10 mg/kg. The gist of the method:
(§2)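 Spontaneously hypertensive rats implanted with telemetry abdominal aorta catheters and dosed daily at 10 mg/kg over 7 days. Heart rate and systolic and diastolic BP were recorded, with change from baseline compared against vehicle-treated animals.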

The test system of data set [4] is Plasma. The experiment in a line: Free plasma concentration in spontaneously hypertensive rat at 10 mg/kg measured after 24 hrs. The class given is ADME, organism-based. On the set-up: dose 10 mg/kg. The conditions noted are these: in vivo. The method in brief:
as §1

Data set [5] concerns Plasma. The experiment in a line: Free plasma concentration in spontaneously hypertensive rat at 10 mg/kg measured after 4 hrs. Type of data set: ADME, organism-based. The conditions noted are these: in vivo. Set-up: dose 10 mg/kg. The gist of the method:
as §1

Data set [6] has as its system Brain. Nature of the data set: Free drug level in spontaneously hypertensive rat brain at 10 mg/kg measured after 24 hrs. Type of data set: ADME, organism-based. On the set-up: dose 10 mg/kg. The conditions noted are these: in vivo. The method in brief:
as §1

Data set [7] is described as follows: Total drug level in spontaneously hypertensive rat brain at 10 mg/kg measured after 4 hrs. Type of data set: ADME, organism-based. Set-up: dose 10 mg/kg. As to conditions: read-out: Drug uptake. The method in brief: as §1
Data set [8] in a line: Plasma concentration in spontaneously hypertensive rat model at 10 mg/kg measured after 4 hrs. Set-up: dose 10 mg/kg. The class given is ADME, organism-based. The method in brief:
as §1

Data set [9] in a line: Drug level in spontaneously hypertensive rat CSF at 10 mg/kg measured after 24 hrs. The class given is ADME, organism-based, Cerebrospinal fluid. On the set-up: dose 10 mg/kg. As to conditions: read-out: Drug uptake. The gist of the method:
as §1

Data set [10] relates to Rattus norvegicus. Nature of the data set: Antihypertensive activity in spontaneously hypertensive rat model assessed as reduction in systolic BP at 10 mg/kg for 7 days. The class given is functional. The gist of the method:
as §2

Data set [11] concerns Rattus norvegicus. The experiment in a line: Antihypertensive activity in spontaneously hypertensive rat model assessed as reduction in heart rate at 10 mg/kg for 7 days. Type of data set: functional, organism-based. Set-up: dose 10 mg/kg. The method in brief:
as §2

Data set [12] concerns the target 11-beta-hydroxysteroid dehydrogenase 1 (Rattus norvegicus, UniProt P16232). The experiment in a line: Inhibition of rat 11beta-HSD1.
The subject of data set [13] is Brain. Nature of the data set: Free drug level in spontaneously hypertensive rat brain at 10 mg/kg measured after 4 hrs. The class given is ADME, organism-based. Set-up: dose 10 mg/kg. As to conditions: in vivo. The method in brief:
as §1

The nature of data set [14]: Ratio of drug level in brain to plasma of spontaneously hypertensive rat at 10 mg/kg. Set-up: dose 10 mg/kg. Type of data set: ADME, organism-based. The conditions noted are these: read-out: BPR. The method in brief: as §1
Data set [15] is described as follows: Total drug level in spontaneously hypertensive rat brain at 10 mg/kg measured after 24 hrs. The class given is ADME, organism-based. Set-up: dose 10 mg/kg. The conditions noted are these: read-out: Drug uptake. The method in brief: as §1
Data set [16] is filed under the species Homo sapiens. The experiment in a line: Antihypertensive activity in hypertensive patients assessed as placebo-corrected diastolic BP at 6 mg/day.
For data set [17], the species on record is Homo sapiens. The experiment in a line: Antihypertensive activity in hypertensive patients assessed as placebo-corrected systolic BP at 6 mg/day.
Data set [18] relates to Mus musculus. Nature of the data set: Antihypertensive activity in telemeterized 11beta-HSD1 KO mouse assessed as reduction in systolic BP at 30 mg/kg/day for 11 days. The class given is functional. The method in brief: (§3)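 Telemeterized 11β-HSD1 knockout mice and wild-type controls (not littermates) were dosed at 30 mg/kg/day. Systolic BP change was compared with vehicle-treated mice of each genotype, and plasma exposure was also measured.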

Data set [19] relates to Mus musculus. Nature of the data set: Antihypertensive activity in telemeterized wild type mouse assessed as reduction in systolic BP at 30 mg/kg/day for 11 days. Type of data set: functional. The method in brief: as §3
Data set [20] has as its target 11-beta-HSD2 (Homo sapiens). The experiment in a line: Inhibition of human microsomal 11beta-HSD2 assessed as inhibition of […] by cell-based assay.
Data set [21] has as its system 11-beta-HSD1 (Rattus norvegicus). Nature of the data set: Binding affinity to rat liver microsomal 11beta-HSD1 by radiometric competition assay. In general terms: Liver microsomes are a subcellular fraction often used to study metabolism.
Data set [22] is filed under the species Homo sapiens. Nature of the data set: Antihypertensive activity in hypertensive patients assessed as placebo-corrected diastolic BP at 7 mg/day.
The species named for data set [23] is Homo sapiens. The experiment in a line: Antihypertensive activity in hypertensive patients assessed as placebo-corrected systolic BP at 7 mg/day.

Active and inactive are the calls of the source. No cut-off for these calls is given here.

The values below come from ChEMBL document CHEMBL2390937, “Evaluation of selective inhibitors of 11β-HSD1 for the treatment of hypertension” (Bioorg Med Chem Lett, 2013).

Sequence of 11-beta-hydroxysteroid dehydrogenase 1 (P16232 whole entry): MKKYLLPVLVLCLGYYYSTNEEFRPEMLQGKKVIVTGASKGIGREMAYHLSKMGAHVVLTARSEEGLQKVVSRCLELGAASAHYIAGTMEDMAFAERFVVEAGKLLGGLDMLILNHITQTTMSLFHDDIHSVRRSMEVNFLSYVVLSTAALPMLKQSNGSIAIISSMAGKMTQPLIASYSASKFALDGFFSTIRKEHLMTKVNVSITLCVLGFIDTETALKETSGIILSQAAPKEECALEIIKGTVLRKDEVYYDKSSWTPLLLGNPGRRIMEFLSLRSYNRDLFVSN

As for `CCS(=O)(=O)CCC12CCC(c3nnc(-c4ccccc4C(F)(F)F)n3C)(CC1)CC2`, the concentration at 4 h in [1] turned out to be 5.1 µM; in [7], 5 µM; in data set [8] it was 24.2 µM. Further, the concentration at 24 h in data set [2] is 6 µM; in data set [9], 0.7 µM; in data set [15], 0.7 µM. Further, the result with Rattus norvegicus [3] and in the data set on Rattus norvegicus [11] was Active. The “Cp(f)” value is 1.9 µM in the data set on Plasma [4] and 9.5 µM with Plasma [5]. For the same compound, the entries for the “Drug uptake(free)” value in the data set with Brain [6] and in the data set with Brain [13] were 0.2 µM and 0.5 µM, respectively. For the same compound, the Activity in the data set with Rattus norvegicus [10] was found to be 3 mmHg. In data set [12], this compound displayed an IC50 of 6 nM. Besides, the affinity in data set [12], expressed as Ki, was 3.9 nM. In addition, the Kp in data set [14] is under 1.
As for `CCS(=O)(=O)CC12CCC(c3nnc(-c4ccccc4C(F)(F)F)n3C)(CC1)CC2`, the concentration at 4 h is 2.1 µM in [1], 3.1 µM in [7] and 27.7 µM in data set [8]. Besides, the concentration at 24 h came to 10.2 µM in data set [2], 0.7 µM in data set [9] and 0.8 µM in [15]. The outcome with Rattus norvegicus [3] and with Rattus norvegicus [11] was Active. Also, the entries for the “Cp(f)” value in the data set with Plasma [4] and with Plasma [5] were 2.1 µM and 8 µM, respectively. Besides, the “Drug uptake(free)” value in the data set with Brain [6] turned out to be 0.2 µM; with Brain [13], 1.3 µM. For the same compound, in the data set on Rattus norvegicus [10], the Activity was 3 mmHg. In [12], the concentration for half-maximal inhibition (IC50) is 9.1 nM. Besides, in data set [12], the affinity corresponds to a Ki of 13.1 nM. Moreover, in data set [14], the Kp is under 1.
Consider `F[C@H]1C[C@](c2ccc(Cl)cc2)(c2nnc(C3CC3)n2C2CC2)C1`, for which the Activity in the data set filed under Homo sapiens [16] is listed as -5.4 mmHg; in the data set listed under Homo sapiens [17], -7.9 mmHg.
Take `Cn1c(-c2ccccc2C(F)(F)F)nnc1C12CCC(c3noc(C(C)(F)F)n3)(CC1)CC2`: the concentration at 4 h in [1] was 4.4 µM; in data set [7], 60.5 µM; in data set [8], 25 µM. Besides, the concentration at 24 h in data set [2] worked out at 25.4 µM; in data set [9], 3.4 µM; in [15], 55.4 µM. The result in the data set with Rattus norvegicus [3] and in the data set on Rattus norvegicus [11] was Active. Besides, the “Cp(f)” value with Plasma [4] is 2.4 µM; in the data set with Plasma [5], 2.5 µM. For the same compound, the Activity is listed as -5.8 mmHg with Mus musculus [18], -8 mmHg in the data set with Mus musculus [19] and over 15 mmHg in the data set with Rattus norvegicus [10]. The figures for the “Drug uptake(free)” value in the data set on Brain [6] and in the data set on Brain [13] were 2.4 µM and 3 µM, respectively. For the same compound, the results for the half-inhibitory concentration (IC50) in data set [20] and in data set [12] were 3100 nM and 4.5 nM, respectively. For the same compound, in data set [12], the affinity, expressed as Ki, was 7 nM. Also, in [14], the Kp is over 1. In [21] (tested as the 3H-labelled form), this compound displayed a Bmax of 55500 fmol/mg.
For the compound `Cn1c(-c2ccccc2C(F)(F)F)nnc1C12CCC(c3nc(-c4ccc(F)cc4)no3)(CC1)CC2`, the results for the concentration at 4 h in data set [1], in data set [7] and in data set [8] were 0.2 µM, 44.4 µM and 13.9 µM, respectively. The values for the concentration at 24 h in data set [2], in [9] and in [15] were 12.1 µM, 0.2 µM and 39.1 µM, respectively. For the same compound, the result in the data set with Rattus norvegicus [3] and in the data set with Rattus norvegicus [11] was Active. Moreover, the “Cp(f)” value with Plasma [4] is 0.05 µM; in the data set on Plasma [5], 0.07 µM. For the same compound, the results for the “Drug uptake(free)” value with Brain [6] and in the data set on Brain [13] were 0.06 µM and 0.08 µM, respectively. In addition, the Activity with Rattus norvegicus [10] was over 15 mmHg. In addition, the Kp in data set [14] is over 1.
As to `CCS(=O)(=O)CCCC12CCC(c3nnc(-c4ccccc4C(F)(F)F)n3C)(CC1)CC2` [MK-0736], the Activity in the data set filed under Homo sapiens [22] was -4.4 mmHg; in the data set filed under Homo sapiens [23], -7.7 mmHg.
Regarding `[3H]c1cc(-c2nnc(C34CCC(c5noc(C(C)(F)F)n5)(CC3)CC4)n2C)c(C(F)(F)F)cc1[3H]`, the Kd in [21] was determined as 11 nM.

By IC50 is commonly meant the point on the concentration scale where inhibition reaches its midpoint. One may read the Ki as the dissociation constant of the complex between target and ligand, obtained from inhibition or displacement. The term Kd denotes the concentration at which binding is half-saturated. A high value points to a looser complex.
